# High-throughput results (PubChem BioAssay)
# Furin inh: human furin inhibition | inhibition, % at 20 µM or 30 µM | 220,000 compounds, 0.061% hits | purified furin, fluorogenic substrate cleavage | AID 463115; in the data active means inhibition above about 25%
# HSV augment: HSV replication enhancement. 220,000 compounds, 0.005% hits. HSV replication augmentation in cells, fold increase. AID 1956. maximum fold increase; in the data active means maximum fold increase above about 1.5; inconclusive means no clear call, values can overlap the other calls; tested in PC3 cells
# b-catenin transl: beta-catenin nuclear translocation modulation | AID 1665 | nuclear translocation activity, % at 5 µM | 190,000 compounds, 0.3% hits | HeLa beta-catenin nuclear translocation, immunofluorescence imaging;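 active means nuclear translocation activity above 50% at 5 µM, with a well cell count of 50 or more; inconclusive means wells under 50 cells across six images, flagged as toxic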;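 further: per-cell ratio of nuclear to cytoplasmic median beta-catenin stain intensity; plate controls were DMSO negative control for no effect and GSK-3 inhibitor IX positive control for full effect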
#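 Assay system: human HeLa cells, native beta-catenin; doses: 5 µM primary, 0.02–20 µM confirmation; incubation: compound treatment 24 h, 37°C, 5% CO2; technique: fluorescence imaging of beta-catenin antibody stain plus DAPI; measure: % activation, nuclear-to-cytoplasmic median beta-catenin signal ratio per cell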
# MT stabilize HCS: stabilizes microtubules in HeLa cells | % tubulin-high responders, % at 10 µM | 200,000 compounds, 0.83% hits | HeLa tubulin immunostaining HCS, 24 h; share of cells brighter than vehicle mean+2SD | AID 2205;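 active means plate Z-score above 3 for both tubulin-high and condensed-nucleus cell shares, with cell loss under 80%, at 10 µM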;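 further: anti alpha tubulin signal scored within the nucleus-defined area of each cell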
# Autophagy mod: modulators of autophagy. MEF GFP-LC3 puncta imaging; test concentration mostly 10 µM. calls only at 10 µM (by protocol). 190,000 compounds, 0.98% hits. AID 463193;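 active means percentage of spot-positive cells more than 3 SD above its plate mean, without a fluorescence outlier flag or 80% toxicity; inconclusive means no clear call, values can overlap the other calls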;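 further: spot-positive cell cutoff set from DMSO-treated cells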
# Insulin prom up: MIN6 insulin promoter up-regulation; MIN6 insulin promoter-GFP reporter, high-content imaging; active compounds read high; z-score at 5 µM; 190,000 compounds, 0.3% hits; AID 1625;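 active means z-score above 3 at 5 µM with at least 500 cells counted in the well; inconclusive means wells under 500 cells, flagged as cytotoxic or low count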
# * marks the source's active call; other numbers are inactive results; i = inactive; ? = inconclusive; / = no result given; + = active, no number. Rows were chosen to be rich in hits. Some 1.9% of all compounds tested hit in one or more screens of this group.
SMILES,Furin inh,HSV augment,b-catenin transl,MT stabilize HCS,Autophagy mod,Insulin prom up
C/C(CCN1CCCCc2nc(C)c(C)cc21)=N\O[C@@H](C)CN1CCCCc2nc(C)c(C)cc21,-14,/,/,4,i,-0.5
O=C(NN=C1CCN(Cc2ccccc2)CC1)c1cccc(S(=O)(=O)Nc2ccccc2Cl)c1,-9,i,0,3,i,3*
COc1ccc(C2=CC(=O)OC(C)(c3ccccc3)O2)cc1 (centres undefined),-4,i,51*,9.8*,i,0.3
CCCN1CC=C2C(C#N)=C(N)C(C#N)(C#N)C(c3cccc(OC)c3OC)C2C1 (centres undefined),-7,?,2,3,?,/
CC(C)Cn1cnc2c(c(-c3ccccc3)c(-c3ccccc3)n2Cc2ccco2)c1=N,-7,i,/,2,+,-3.6
COc1ccc(/C=N/NC(=O)c2cccnc2)cc1CN1CCc2ccccc2C1,-12,i,0,/,/,-0.3
CCOc1ccc(/C=C/C(O)=C2/C(=O)NC3(C)CC2c2ccccc2O3)cc1OC (centres undefined),-13,i,/,9,+,-0.19
CC(C)N(Cc1cc2ccccc2[nH]c1=O)C(=O)C1CCCCC1,-26,i,-2,1,+,0.39
OCC(O)CSc1nc(-c2ccccc2)nc2c1CCC2 (centres undefined),-19,i,0,7,i,-0.43
Cc1cc(=O)[nH]c(N/N=C/C2=C(N3CCOCC3)C(=C\c3ccc(Cl)cc3)/CC2)n1,-15,i,10,18,+,0.33
COc1ccc(-c2nc(SCC(=O)Nc3nccs3)c(-c3ccc(Cl)cc3)[nH]2)cc1,-21,i,0,15*,i,-0.64
COc1ccc(-n2c(SCc3ccc(C#N)cc3)nnc2-c2ccccn2)cc1,-19,i,0,2,i,-0.41
Cc1cc(/C=N/NC(=O)c2cccc(F)c2)c(C)n1-c1ccccc1,-28,i,9,16*,i,-0.35
Cc1ccc(CSc2ncn(-c3ccccc3)n2)cc1,-9,i,-10,2,i,/
COc1ccc(-n2c(Cc3cccn3C)nnc2SCC(=O)NCc2ccccc2Cl)cc1,0,i,0,4,+,-0.86
CC1(C)CC[C@@]23CC[C@]4(C)[C@@](OC2=O)(C3C1)[C@H]1O[C@H]1C1[C@@]2(C)CC[C@H](O)C(C)(C)C2CC[C@]14C (some centres undefined),/,i,/,/,/,/
COc1ccc(-c2noc(-c3ccccc3C(=O)Nc3cccc(OC)c3)n2)cc1,-12,i,-3,4,i,/
N=c1c(-c2nc3ccccc3[nH]2)cc(C(=O)c2cccs2)nn1-c1ccc(Cl)cc1,-14,i,/,4,+,/
Cc1c(Cl)cccc1NC(=O)CSC(N)=O,-21,i,-1,3,i,-0.36
CCOc1ccc(C2=Nn3c(nnc3-c3ccccc3OC)SC2)cc1,-18,i,46,19*,i,-2.9
N#C/C(=C/c1ccc(-c2ccc(S(N)(=O)=O)cc2)o1)c1nc2ccccc2s1,-14,/,9,4,+,/
Cc1cc(NC(=S)NC(=O)c2ccccc2)ccc1-c1cc2ccccc2oc1=O,-18,i,0,15*,i,0.21
N#C/C(=C\c1ccc(Cl)cc1)c1nc2ncccc2[nH]1,-3,i,21,42*,i,-0.32
O=C(CSc1ccc(-c2ccccc2)nn1)c1cccs1,-24,i,-4,3,+,0.67
COc1ccccc1NC(=O)c1sc2nc(Cc3ccccc3)cc(C(F)(F)F)c2c1N,-1,i,0,i,+,0.13
SMILES,Furin inh,HSV augment,b-catenin transl,MT stabilize HCS,Autophagy mod,Insulin prom up
CCOC(=O)CSC1=C(C#N)C(c2ccc(C)s2)CC(=O)N1 (centres undefined),-25,i,43,31*,i,-3.1
CCN1/C(=C/c2ccc3cc(C)ccc3[n+]2CC)Sc2cc(C)ccc21,-19,/,3,4,?,?
CC(=O)c1c(COC(=O)c2ccncc2)nc2ccccc2[n+]1[O-],-12,i,-3,2,i,4.2*
Cc1cc(C)c2c(=O)c(/C=C3\NC(=S)NC3=O)coc2c1,-25,i,1,/,/,0.14
CC1=CC(C2CC(=O)N(c3ccccc3C)C2=O)CC2C(=O)N(c3ccccc3C)C(=O)C12 (centres undefined),-27,i,/,2,i,-0.26
COc1cc(N(C)C)c([N+](=O)[O-])cc1C(=O)NC(C)CNc1ccc([N+](=O)[O-])cc1Cl (centres undefined),-17,i,4,8,i,-0.05
CC(CCc1ccccc1)NC(=O)CN1CCN(c2ccc(O)cc2)CC1 (centres undefined),-12,i,-1,3,i,-0.14
CC1CCc2nn(CC(=O)N3CCN(C(=O)c4ccco4)CC3)cc2C1 (centres undefined),-24,i,0,6,/,0.75
